“And” between values parts separate entries of the source, which are not always exact repeats. Equal values may be shown once.
Tested on: Fibroblast
Experiment: Multiplex assay against human fibroblast
Type: toxicity, cell-based
How it was run: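 Imaging took place on a CQ1 microscope at 37°C and 5% CO2 once compound had been added to live cells stained at seeding with Hoechst33342, BioTracker Green Microtubule Cytoskeleton Dye, MitoTracker Red and Annexin V Alexa Fluor 680. CellPathfinder machine-learning gating classed cells as Hoechst high-intensity objects or normal cells, classed normal cells as having healthy, pyknosed or fragmented nuclei, and classed pyknosed cells as mitotic or apoptotic. Tubulin, mitochondrial-mass and membrane-permeability phenotypes are per cents of the healthy-nucleus cells.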

[1] = 12 h, 1 µM, compound concentration 1 uM
[2] = 12 h, 10 µM, compound concentration 10 uM
[3] = 24 h, 1 µM, compound concentration 1 uM
[4] = 24 h, 10 µM, compound concentration 10 uM
[5] = 48 h, 1 µM, compound concentration 1 uM
[6] = 48 h, 10 µM, compound concentration 10 uM

## COc1cc(NC(=O)CCN2CCC(OC(=O)Nc3ccccc3-c3ccccc3)CC2)c(Cl)cc1CNC[C@H](O)c1ccc(O)c2[nH]c(=O)ccc12 [BATEFENTEROL]
[1]
  Population Apoptotic (%): 53% and 37%
  Population Fragmented Nuclei (%): 25%
  Population Healthy Nuclei (%): 58% and 54%
  Population Hoechst High Intensity Objects (%): 2% and 3%
  Population Membrane Permeable-Phenotype (%): 0% and 3%
  Population Mitochondria Different-Phenotype (%): 13% and 7%
  Population Mitotic Cells (%): 46% and 62%
  Population Normal (%): 97% and 96%
  Population Pyknosed Nuclei (%): 15% and 20%
  Population Tubulin-Different-Phenotype (%): 42% and 50%
  Total Cell Count: 181 and 124
[2]
  Population Apoptotic (%): 46% and 41%
  Population Fragmented Nuclei (%): 24% and 44%
  Population Healthy Nuclei (%): 59% and 41%
  Population Hoechst High Intensity Objects (%): 2%
  Population Membrane Permeable-Phenotype (%): 0% and 1%
  Population Mitochondria Different-Phenotype (%): 22% and 23%
  Population Mitotic Cells (%): 53% and 58%
  Population Normal (%): 97%
  Population Pyknosed Nuclei (%): 16% and 13%
  Population Tubulin-Different-Phenotype (%): 63% and 84%
  Total Cell Count: 199 and 128
[3]
  Population Apoptotic (%): 55% and 50%
  Population Fragmented Nuclei (%): 21% and 26%
  Population Healthy Nuclei (%): 62% and 59%
  Population Hoechst High Intensity Objects (%): 1% and 2%
  Population Membrane Permeable-Phenotype (%): 0% and 3%
  Population Mitochondria Different-Phenotype (%): 7% and 10%
  Population Mitotic Cells (%): 44% and 50%
  Population Normal (%): 98% and 97%
  Population Pyknosed Nuclei (%): 15% and 14%
  Population Tubulin-Different-Phenotype (%): 39% and 57%
  Total Cell Count: 174 and 131
[4]
  Population Apoptotic (%): 51% and 81%
  Population Fragmented Nuclei (%): 35% and 46%
  Population Healthy Nuclei (%): 53% and 45%
  Population Hoechst High Intensity Objects (%): 0% and 1%
  Population Membrane Permeable-Phenotype (%): 0% and 1%
  Population Mitochondria Different-Phenotype (%): 34% and 14%
  Population Mitotic Cells (%): 48% and 18%
  Population Normal (%): 99% and 98%
  Population Pyknosed Nuclei (%): 11% and 8%
  Population Tubulin-Different-Phenotype (%): 63% and 80%
  Total Cell Count: 247 and 136
[5]
  Population Apoptotic (%): 62% and 66%
  Population Fragmented Nuclei (%): 23% and 29%
  Population Healthy Nuclei (%): 54% and 56%
  Population Hoechst High Intensity Objects (%): 3%
  Population Membrane Permeable-Phenotype (%): 0% and 4%
  Population Mitochondria Different-Phenotype (%): 18% and 14%
  Population Mitotic Cells (%): 37% and 33%
  Population Normal (%): 96%
  Population Pyknosed Nuclei (%): 22% and 14%
  Population Tubulin-Different-Phenotype (%): 53% and 70%
  Total Cell Count: 185 and 130
[6]
  Population Apoptotic (%): 74% and 88%
  Population Fragmented Nuclei (%): 22% and 45%
  Population Healthy Nuclei (%): 54% and 48%
  Population Hoechst High Intensity Objects (%): 1% and 0%
  Population Membrane Permeable-Phenotype (%): 0% and 1%
  Population Mitochondria Different-Phenotype (%): 45% and 15%
  Population Mitotic Cells (%): 25% and 11%
  Population Normal (%): 98% and 99%
  Population Tubulin-Different-Phenotype (%): 77% and 76%
  Total Cell Count: 213 and 144

## CC(C)(c1ccc(O)cc1)c1ccc(O)cc1 [BISPHENOL A]
[1]
  Population Apoptotic (%): 18.37% and 18.42%
  Population Fragmented Nuclei (%): 10.19% and 4.35%
  Population Healthy Nuclei (%): 58.6% and 79.13%
  Population Hoechst High Intensity Objects (%): 0%
  Population Membrane Permeable-Phenotype (%): 2.17% and 2.75%
  Population Mitochondria Different-Phenotype (%): 8.7% and 5.49%
  Population Mitotic Cells (%): 81.63% and 81.58%
  Population Normal (%): 100%
  Population Pyknosed Nuclei (%): 31.21% and 16.52%
  Population Tubulin-Different-Phenotype (%): 15.22% and 10.44%
  Total Cell Count: 157 and 230
[2]
  Population Apoptotic (%): 4.76% and 2.94%
  Population Fragmented Nuclei (%): 8.94% and 3.67%
  Population Healthy Nuclei (%): 67.6% and 82.45%
  Population Hoechst High Intensity Objects (%): 0%
  Population Membrane Permeable-Phenotype (%): 3.31% and 0.99%
  Population Mitochondria Different-Phenotype (%): 7.44% and 5.45%
  Population Mitotic Cells (%): 95.24% and 97.06%
  Population Normal (%): 100%
  Population Pyknosed Nuclei (%): 23.46% and 13.88%
  Population Tubulin-Different-Phenotype (%): 14.88% and 19.31%
  Total Cell Count: 179 and 245
[3]
  Population Fragmented Nuclei (%): 7.23% and 3.8%
  Population Healthy Nuclei (%): 68.07% and 86.92%
  Population Hoechst High Intensity Objects (%): 0%
  Population Membrane Permeable-Phenotype (%): 4.42% and 3.88%
  Population Mitochondria Different-Phenotype (%): 5.31% and 2.91%
  Population Mitotic Cells (%): 90.24% and 59.09%
  Population Normal (%): 100%
  Population Pyknosed Nuclei (%): 24.7% and 9.28%
  Population Tubulin-Different-Phenotype (%): 14.16% and 12.14%
  Total Cell Count: 166 and 237
[4]
  Population Apoptotic (%): 6.45% and 4.76%
  Population Fragmented Nuclei (%): 7.18% and 3.7%
  Population Healthy Nuclei (%): 76.92% and 87.65%
  Population Hoechst High Intensity Objects (%): 0%
  Population Membrane Permeable-Phenotype (%): 2.67% and 1.88%
  Population Mitochondria Different-Phenotype (%): 6% and 4.23%
  Population Mitotic Cells (%): 93.55% and 95.24%
  Population Normal (%): 100%
  Population Pyknosed Nuclei (%): 15.9% and 8.64%
  Population Tubulin-Different-Phenotype (%): 16% and 16.43%
  Total Cell Count: 195 and 243
[5]
  Population Apoptotic (%): 50% and 33.33%
  Population Fragmented Nuclei (%): 8.98% and 4.96%
  Population Healthy Nuclei (%): 86.23% and 86.36%
  Population Hoechst High Intensity Objects (%): 0%
  Population Membrane Permeable-Phenotype (%): 0.69% and 2.39%
  Population Mitochondria Different-Phenotype (%): 11.11% and 3.83%
  Population Mitotic Cells (%): 50% and 66.67%
  Population Normal (%): 100%
  Population Pyknosed Nuclei (%): 4.79% and 8.68%
  Population Tubulin-Different-Phenotype (%): 3.47% and 12.92%
  Total Cell Count: 167 and 242
[6]
  Population Apoptotic (%): 25% and 14.29%
  Population Fragmented Nuclei (%): 8.49% and 3.36%
  Population Healthy Nuclei (%): 85.85% and 90.76%
  Population Hoechst High Intensity Objects (%): 0%
  Population Membrane Permeable-Phenotype (%): 0% and 4.63%
  Population Mitotic Cells (%): 75% and 85.71%
  Population Normal (%): 100%
  Population Pyknosed Nuclei (%): 5.66% and 5.88%
  Population Tubulin-Different-Phenotype (%): 7.14% and 18.52%
  Total Cell Count: 212 and 238

## O=C(O)CCC/C=C\CC1C(O)CC(O)C1/C=C/C(O)COc1cccc(Cl)c1 (stereo not given) [CLOPROSTENOL]
[1]
  Population Apoptotic (%): 41% and 20%
  Population Fragmented Nuclei (%): 15% and 22%
  Population Healthy Nuclei (%): 68% and 52%
  Population Hoechst High Intensity Objects (%): 0% and 2%
  Population Membrane Permeable-Phenotype (%): 0% and 8%
  Population Mitochondria Different-Phenotype (%): 2%
  Population Mitotic Cells (%): 58% and 80%
  Population Normal (%): 100% and 97%
  Population Pyknosed Nuclei (%): 15% and 25%
  Population Tubulin-Different-Phenotype (%): 22% and 52%
  Total Cell Count: 153 and 141
[2]
  Population Apoptotic (%): 38% and 23%
  Population Fragmented Nuclei (%): 23%
  Population Healthy Nuclei (%): 58% and 43%
  Population Hoechst High Intensity Objects (%): 12% and 4%
  Population Membrane Permeable-Phenotype (%): 0% and 11%
  Population Mitochondria Different-Phenotype (%): 4% and 9%
  Population Mitotic Cells (%): 61% and 76%
  Population Normal (%): 87% and 95%
  Population Pyknosed Nuclei (%): 18% and 34%
  Population Tubulin-Different-Phenotype (%): 31% and 53%
  Total Cell Count: 212 and 105
[3]
  Population Apoptotic (%): 41% and 18%
  Population Fragmented Nuclei (%): 19% and 27%
  Population Healthy Nuclei (%): 62% and 49%
  Population Hoechst High Intensity Objects (%): 0% and 3%
  Population Membrane Permeable-Phenotype (%): 1% and 7%
  Population Mitochondria Different-Phenotype (%): 3% and 5%
  Population Mitotic Cells (%): 58% and 81%
  Population Normal (%): 99% and 96%
  Population Pyknosed Nuclei (%): 18% and 23%
  Population Tubulin-Different-Phenotype (%): 26% and 53%
  Total Cell Count: 161 and 144
[4]
  Population Apoptotic (%): 41% and 59%
  Population Fragmented Nuclei (%): 24% and 28%
  Population Healthy Nuclei (%): 57% and 50%
  Population Hoechst High Intensity Objects (%): 12% and 3%
  Population Membrane Permeable-Phenotype (%): 2% and 7%
  Population Mitochondria Different-Phenotype (%): 3%
  Population Mitotic Cells (%): 58% and 40%
  Population Normal (%): 87% and 96%
  Population Pyknosed Nuclei (%): 18% and 21%
  Population Tubulin-Different-Phenotype (%): 24% and 57%
  Total Cell Count: 218 and 107
[5]
  Population Apoptotic (%): 65% and 36%
  Population Fragmented Nuclei (%): 21% and 37%
  Population Healthy Nuclei (%): 59% and 43%
  Population Hoechst High Intensity Objects (%): 2% and 3%
  Population Membrane Permeable-Phenotype (%): 2% and 12%
  Population Mitochondria Different-Phenotype (%): 2% and 10%
  Population Mitotic Cells (%): 34% and 64%
  Population Normal (%): 97% and 96%
  Population Pyknosed Nuclei (%): 19% and 18%
  Population Tubulin-Different-Phenotype (%): 25% and 63%
  Total Cell Count: 156 and 137
[6]
  Population Apoptotic (%): 46% and 55%
  Population Fragmented Nuclei (%): 25% and 41%
  Population Healthy Nuclei (%): 57% and 49%
  Population Hoechst High Intensity Objects (%): 13% and 8%
  Population Membrane Permeable-Phenotype (%): 0% and 4%
  Population Mitochondria Different-Phenotype (%): 2% and 4%
  Population Mitotic Cells (%): 53% and 44%
  Population Normal (%): 86% and 91%
  Population Pyknosed Nuclei (%): 16% and 9%
  Population Tubulin-Different-Phenotype (%): 30% and 61%
  Total Cell Count: 205 and 108

From ChEMBL document CHEMBL5724801, “EUbOPEN Chemogenomics Library - Multiplex” (2024)
